Experimental data from different studies.
Protocols differ between the studies behind these lines.
Matrix: plasma

Compound | species | route | dose | notes | half-life [h]
C[C@@H](Nc1cc(F)cc(F)c1)c1cc(C(=O)N(C)C)cc2c(=O)cc(N3CCOCC3)oc12 | human | oral | 120 mg | patients | 4.62
COc1cc(C(=O)NC2CCN(C)CC2)c(F)cc1Nc1ncc(C(F)(F)F)c(Oc2cccc3c2C(=O)N(C)C3)n1 | human | oral | 300 mg | multiple doses, once daily, patients | 21.6
CC(C)n1cc(C#N)c2cc(-n3cc(C(=O)O)cn3)ccc21 | human | oral | 10 mg | single dose, fasted, healthy volunteers | 5.1
COc1ccc([C@@H]2CN(C(=O)[C@@H](O)CO)C[C@@]2(C)[C@@H](C)O)cc1OC1CN(c2ccc(C)cn2)C1 | human | oral | 0.1 mg | single dose, healthy volunteers | 9.74
CC(C)(O)c1ccccc1-c1ccc2[nH]c(/C=C/c3ccc(C(F)(F)F)cc3)nc2c1 | male human | oral | 15 mg | single dose, fasted, healthy volunteers | 59.3
Cn1cc(-c2ccc(S(=O)(=O)[C@@H]3C[C@@H](C(=O)NC4(C#N)CC4)N(C(=O)C4(C(F)(F)F)CC4)C3)c(C(F)(F)F)c2)cn1 | human | oral | 30 mg | single dose, fasted, healthy volunteers | 10.2
CC(C)(Sc1ccncc1-c1ccc(C#N)c2ccccc12)C(=O)O | male human | oral | 20 mg | single dose, fed, healthy volunteers | 13.8
C#C[C@]1(COP(=O)(O)OP(=O)(O)OP(=O)(O)O)O[C@@H](n2cnc3c(N)nc(F)nc32)C[C@@H]1O | human | oral | 30 mg | single dose | 118
c1cnc2ccc(Nc3nc(NC4CC4)c4nc[nH]c4n3)cc2c1 | human | oral | 50 mg/m² | patients | 2
COCCOc1cnc2ccn([C@H](C)c3nnc4c(F)cc(-c5cnn(C)c5)cn34)c(=O)c2c1 | human | oral | 200 mg | multiple doses, once daily, patients | 8.3
CO[C@@H]1[C@H](OC(=O)N2CC(CCN3CCOCC3)C2)CC[C@]2(CO2)[C@H]1[C@@]1(C)O[C@@H]1CC=C(C)C | human | subcutaneous | 3.6 mg | single dose, healthy volunteers | 0.47
NS(=O)(=O)NCCNc1nonc1C(=NO)Nc1ccc(F)c(Br)c1 | human | oral | 600 mg | multiple doses, twice daily, steady state, patients | 3.3
CO[C@H]1CC[C@H](N2C(=O)CNc3ncc(-c4ccc(C(C)(C)O)nc4)nc32)CC1 | human | oral | 45 mg | patients | 4.86
